Usually MIC stands for the least concentration at which growth counts as inhibited.

≈ marks a conversion by molar mass, not a printed value.

Experimental findings from publication PMC9946004 (Infection and Drug Resistance, 2023) are described below.

Experiment in all cases: MIC by broth microdilution
Assay type in all cases: cell-based
Common to all, as to settings: Staphylococcus aureus
In general terms: Dilution methods test growth across graded concentrations, often in twofold steps.

Test [1] deals with S. aureus 18-W26-14 (MRSA). The procedure, abridged: (§1)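 Broth microdilution per CLSI 2018 in Mueller–Hinton broth, in triplicate. Inoculum was 5×10^5 CFU/mL, incubated 20 h at 37 °C. MIC was the lowest concentration with no visible growth. ATCC29213 served as the quality-control strain.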
Test [2] concerns S. aureus 18-W27-73 (MRSA). In outline: as §1
The subject of the next test is S. aureus ATCC29213. In outline: as §1

As to `CN[C@H](CC(C)C)C(=O)N[C@H]1C(=O)N[C@@H](CC(N)=O)C(=O)N[C@H]2C(=O)N[C@H]3C(=O)N[C@H](C(=O)N[C@H](C(=O)O)c4cc(O)cc(O)c4-c4cc3ccc4O)[C@H](O)c3ccc(c(Cl)c3)Oc3cc2cc(c3O[C@@H]2O[C@H](CO)[C@@H](O)[C@H](O)[C@H]2O[C@H]2C[C@](C)(N)[C@H](O)[C@H](C)O2)Oc2ccc(cc2Cl)[C@H]1O` [Vancomycin, vancomycin], the MIC was determined as 2 µg/mL (≈ 1.38 µM) in test [1], 1 µg/mL (≈ 0.69 µM) in test [2] and 1 µg/mL (≈ 0.69 µM) with S. aureus ATCC29213.
Regarding `CC(=O)NC[C@H]1CN(c2ccc(N3CCOCC3)c(F)c2)C(=O)O1` [Linezolid, linezolid], the MIC was found to be 4 µg/mL (≈ 11.9 µM) in test [1], 2 µg/mL (≈ 5.93 µM) in test [2] and 2 µg/mL (≈ 5.93 µM) with S. aureus ATCC29213.
